Experimental findings from ChEMBL document CHEMBL1137088, “Distamycin analogues with enhanced lipophilicity: synthesis and antimicrobial activity” (2004) are described below.

Molecules are shown by their SMILES. ≈ marks a conversion by molar mass, not a printed value. Calls of active or inactive are those of the source. No cut-off for these calls is given here.

The test system of experiment [1] is Enterococcus faecalis. Kind of experiment: Antibacterial activity against Streptococcus faecalis NCTC 775 strain. The experiment is classed as functional.
In experiment [2] the test system is Mycolicibacterium fortuitum. Briefly: Antibacterial activity against Mycobacterium fortuitum NCTC 10394 strain. It counts as functional.
In experiment [3] the test system is Klebsiella aerogenes. Briefly: Antibacterial activity against Klebsiella aerogenes WRL CN 345 strain. It counts as functional, WRL CN 375. Conditions: Klebsiella aerogenes, WRL CN 375; read-out: MIC.
In experiment [4] the test system is Staphylococcus aureus. Briefly: Antibacterial activity against methicillin-resistant Staphylococcus aureus (MRSA) PHLS M1 strain. The experiment is classed as functional. In outline: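 Read-out is the minimum inhibitory concentration, reported in µM. Amoxycillin is tested alongside as the reference antibiotic.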
Experiment [5] in a line: Antibacterial activity against Enterobacter cloacae NCTC 10005 strain. The experiment is classed as functional.
The next experiment deals with Proteus vulgaris. Kind of experiment: Antibacterial activity against Proteus vulgaris NCTC 4175 strain. It counts as functional.
The test system of experiment [6] is Staphylococcus aureus. Briefly: Antibacterial activity against Staphylococcus aureus NCTC 6571 strain. The experiment is classed as functional.
In another experiment the test system is Enterobacter cloacae. Kind of experiment: Antibacterial activity against Enterobacter cloacae NCTC 10005 strain. It counts as functional, organism-based.
Experiment [7] concerns Klebsiella aerogenes. Kind of experiment: Antibacterial activity against Klebsiella aerogenes WRL CN 345 strain; na = not active. The experiment is classed as functional, organism-based.
The next experiment deals with Candida albicans. Briefly: Antifungal activity against Candida albicans NCPF 3179 strain. The experiment is classed as functional. Conditions: Candida albicans; read-out: MIC.
A short description of experiment [8]: Antibacterial activity against Proteus vulgaris NCTC 4175 strain; na = not active. The experiment is classed as functional.
The test system of experiment [9] is Aspergillus niger. Briefly: Antifungal activity against Aspergillus niger IMI17454 strain; na = not active. The experiment is classed as functional.
For a further experiment, the system named is Escherichia coli. Briefly: Antibacterial activity against Escherichia coli NCTC 9001 strain. The experiment is classed as functional, organism-based.
Experiment [10] in a line: Antifungal activity against Candida albicans NCPF 3179 strain; na = not active. The experiment is classed as functional.
Experiment [11] has as its system Staphylococcus aureus. Briefly: Antibacterial activity against Staphylococcus aureus NCTC 6571 strain; na = not active. It counts as functional, organism-based.
Another experiment relates to Aspergillus nidulans. Kind of experiment: Antifungal activity against Aspergillus nidulans CABI 0160037 strain. The experiment is classed as functional.
For experiment [12], the system named is Enterococcus faecalis. Briefly: Antibacterial activity against Streptococcus faecalis NCTC 775 strain; na = not active. It counts as functional, organism-based.
Experiment [13] deals with Staphylococcus aureus. Kind of experiment: Antibacterial activity against MRSA PHLS M1 strain; na = not active. It counts as functional, organism-based.
Experiment [14] relates to Aspergillus niger. Briefly: Antifungal activity against Aspergillus niger IMI17454 strain. Conditions: Aspergillus niger; read-out: MIC. It counts as functional.

In the case of `CC1(C)S[C@@H]2[C@H](NC(=O)[C@H](N)c3ccc(O)cc3)C(=O)N2[C@H]1C(=O)O` [AMOXICILLIN], the MIC in the experiment with Enterococcus faecalis [1] amounted to 0.49 µM (≈ 0.179 µg/mL); in experiment [2], 16.1 µM (≈ 5.88 µg/mL); with Klebsiella aerogenes [3], 8.1 µM (≈ 2.96 µg/mL); in the experiment with Staphylococcus aureus [4], 16.1 µM (≈ 5.88 µg/mL); in experiment [5] it was 4 µM (≈ 1.46 µg/mL); in the experiment with Proteus vulgaris, 4 µM (≈ 1.46 µg/mL). This molecule also registered an MIC in the experiment with Staphylococcus aureus [6] of 0.49 µM (≈ 0.179 µg/mL).

Take `CN(C)CCCNC(=O)c1cc(NC(=O)c2cc(NC(=O)c3cc(NC=O)cn3C)cn2C2CCCC2)cn1C`: the minimum inhibitory concentration (MIC) in the experiment on Enterococcus faecalis [1] is 75 µM (≈ 41.3 µg/mL); in experiment [2] it was 75.3 µM (≈ 41.5 µg/mL); in the experiment on Candida albicans it was 75.3 µM (≈ 41.5 µg/mL); against Staphylococcus aureus [4], 75.3 µM (not active) (≈ 41.5 µg/mL); against Staphylococcus aureus [6], 75 µM (≈ 41.3 µg/mL). Moreover, the MIC entry (with Enterobacter cloacae; with Klebsiella aerogenes [7]; in [8]; in the experiment on Aspergillus niger [9]; in the experiment on Escherichia coli) was “inactive” in each case.

As to `CC(=O)Nc1cc(C(=O)Nc2cc(C(=O)Nc3cc(C(=O)NCCCN4CCN(C)CC4)n(C)c3)n(CCC(C)C)c2)n(C)c1`, the MIC entry (in experiment [10]; with Staphylococcus aureus [11]; in the experiment with Enterobacter cloacae; in the experiment on Enterococcus faecalis [12]; in the experiment with Staphylococcus aureus [13]; with Aspergillus niger [9]) was “inactive” throughout. The MIC entry in the experiment with Escherichia coli is “inactive”. In addition, the MIC (in experiment [2]; with Aspergillus nidulans; in the experiment on Klebsiella aerogenes [3]; against Proteus vulgaris) was 136 µM (≈ 84.6 µg/mL) each time.

For `OC(Cn1cncn1)(Cn1cncn1)c1ccc(F)cc1F` [FLUCONAZOLE], the minimal inhibitory concentration (MIC) in experiment [10] was 81.6 µM (≈ 25 µg/mL); in the experiment on Aspergillus nidulans, 90.8 µM (≈ 27.8 µg/mL); in the experiment on Aspergillus niger [14], above 300 µM.

Consider `Cc1sccc1C(=O)Nc1cc(C(=O)Nc2cc(C(=O)Nc3cc(C(=O)NCCCN(C)C)n(C)c3)n(C)c2)n(C)c1`, for which the MIC with Enterococcus faecalis [1] was determined as 141 µM (≈ 83.6 µg/mL); in experiment [2], 35.4 µM (≈ 21 µg/mL); in the experiment on Aspergillus nidulans, 70.8 µM (≈ 42 µg/mL); with Aspergillus niger [14] it was 141 µM (≈ 83.6 µg/mL); with Klebsiella aerogenes [3], 70.8 µM (≈ 42 µg/mL); in the experiment with Staphylococcus aureus [4], 141 µM (≈ 83.6 µg/mL). Besides, the MIC result (in experiment [10]; with Staphylococcus aureus [11]; with Enterobacter cloacae; in experiment [8]; in the experiment with Escherichia coli) was “inactive” throughout.

For `CN[C@@H]1[C@H](O[C@H]2[C@H](O[C@H]3[C@H](O)[C@@H](O)[C@H](N=C(N)N)[C@@H](O)[C@@H]3N=C(N)N)O[C@@H](C)[C@]2(O)C=O)O[C@@H](CO)[C@H](O)[C@H]1O` [STREPTOMYCIN], it took 10.8 µM (≈ 6.28 µg/mL) to inhibit growth against Staphylococcus aureus [6] (MIC).

Take `COc1cccc(C(=O)Nc2cc(C(=O)Nc3cc(C(=O)Nc4cc(C(=O)NCCCN5CCN(C)CC5)n(C)c4)n(CCC(C)C)c3)n(C)c2)c1`: the MIC with Enterococcus faecalis [1] came out at 60.4 µM (≈ 43.1 µg/mL); in experiment [2], 121 µM (≈ 86.4 µg/mL); in the experiment on Aspergillus nidulans, 30.2 µM (≈ 21.6 µg/mL); in the experiment on Candida albicans it was 121 µM (≈ 86.4 µg/mL); in the experiment on Aspergillus niger [14], 121 µM (≈ 86.4 µg/mL); with Klebsiella aerogenes [3] it was 121 µM (≈ 86.4 µg/mL). Also, the MIC against Staphylococcus aureus [4] was 121 µM (≈ 86.4 µg/mL); in experiment [5] it was 121 µM (≈ 86.4 µg/mL); against Proteus vulgaris, 121 µM (≈ 86.4 µg/mL); in the experiment with Staphylococcus aureus [6] it was 60 µM (≈ 42.8 µg/mL). The MIC entry in the experiment with Escherichia coli is “inactive”.

As for `CC(=O)Nc1cc(C(=O)Nc2cc(C(=O)Nc3cc(C(=O)NCCCN4CCCC4)n(C)c3)n(C)c2)n(C)c1`, the MIC with Enterococcus faecalis [1] worked out at 153 µM (≈ 82.1 µg/mL); in [2], 76.9 µM (≈ 41.3 µg/mL); with Aspergillus nidulans it was 153 µM (≈ 82.1 µg/mL); in the experiment with Aspergillus niger [14] it was 153 µM (≈ 82.1 µg/mL); in the experiment with Klebsiella aerogenes [3], 153 µM (≈ 82.1 µg/mL); in experiment [5], 153 µM (≈ 82.1 µg/mL). For the same molecule, the MIC entry (in [10]; in the experiment with Staphylococcus aureus [11]; in the experiment with Staphylococcus aureus [13]; in experiment [8]; in the experiment with Escherichia coli) was “inactive” throughout.

Turning to `CCC(C)n1ncn(-c2ccc(N3CCN(c4ccc(OC[C@H]5CO[C@](Cn6cncn6)(c6ccc(Cl)cc6Cl)O5)cc4)CC3)cc2)c1=O` (stereo partly drawn) [ITRACONAZOLE], the results for the MIC (in [10]; against Aspergillus nidulans; in the experiment with Aspergillus niger [14]) were 35.4 µM (≈ 25 µg/mL), 35.4 µM (≈ 25 µg/mL) and 17.7 µM (≈ 12.5 µg/mL), respectively.
